Test results published in ChEMBL document CHEMBL4689842, “EUbOPEN Chemogenomics Library wave 1” (2021).

Test system: HEK-293T
Experiment: Multiplex assay against HEK293T;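 for Population Tubulin-Different-Phenotype (%): share of the cells with healthy nuclei that show this phenotype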
Type: toxicity, cell-based
Settings: human
Method in brief: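 Compound was added to live cells that had been stained at seeding with Hoechst33342, BioTracker Green Microtubule Cytoskeleton Dye, MitoTracker Red and Annexin V Alexa Fluor 680, and imaging followed on a CQ1 microscope at 37°C and 5% CO2. CellPathfinder machine-learning gating divided cells into Hoechst high-intensity objects or normal cells, normal cells into healthy, pyknosed or fragmented nuclei, and pyknosed cells into mitotic or apoptotic. Tubulin, mitochondrial-mass and membrane-permeability phenotypes are per cents of healthy-nucleus cells.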

[1] = 12 h, 1 µM, compound concentration 1 uM, replicate 1
[2] = 12 h, 1 µM, compound concentration 1 uM, replicate 2
[3] = 12 h, 10 µM, compound concentration 10 uM, replicate 1
[4] = 12 h, 10 µM, compound concentration 10 uM, replicate 2
[5] = 24 h, 1 µM, compound concentration 1 uM, replicate 1
[6] = 24 h, 1 µM, compound concentration 1 uM, replicate 2
[7] = 24 h, 10 µM, compound concentration 10 uM, replicate 1
[8] = 24 h, 10 µM, compound concentration 10 uM, replicate 2
[9] = 48 h, 1 µM, compound concentration 1 uM, replicate 1
[10] = 48 h, 1 µM, compound concentration 1 uM, replicate 2
[11] = 48 h, 10 µM, compound concentration 10 uM, replicate 1
[12] = 48 h, 10 µM, compound concentration 10 uM, replicate 2

COC(=N)c1nc2ccc3ncnc(Nc4ccc(OC)cc4F)c3c2s1
Population Apoptotic (%) [1]: 15%
Population Fragmented Nuclei (%) [1]: 16%
Population Healthy Nuclei (%) [1]: 53%
Population Hoechst High Intensity Objects (%) [1]: 21%
Population Membrane Permeable-Phenotype (%) [1]: 3%
Population Mitochondria Different-Phenotype (%) [1]: 12%
Population Mitotic Cells (%) [1]: 84%
Population Normal (%) [1]: 78%
Population Pyknosed Nuclei (%) [1]: 29%
Population Tubulin-Different-Phenotype (%) [1]: 5%
Total Cell Count [1]: 546
Population Apoptotic (%) [2]: 24%
Population Fragmented Nuclei (%) [2]: 4%
Population Healthy Nuclei (%) [2]: 87%
Population Hoechst High Intensity Objects (%) [2]: 5%
Population Membrane Permeable-Phenotype (%) [2]: 0%
Population Mitochondria Different-Phenotype (%) [2]: 21%
Population Mitotic Cells (%) [2]: 75%
Population Normal (%) [2]: 94%
Population Pyknosed Nuclei (%) [2]: 7%
Population Tubulin-Different-Phenotype (%) [2]: 9%
Total Cell Count [2]: 1072
Population Apoptotic (%) [3]: 19%
Population Fragmented Nuclei (%) [3]: 10%
Population Healthy Nuclei (%) [3]: 66%
Population Hoechst High Intensity Objects (%) [3]: 10%
Population Mitochondria Different-Phenotype (%) [3]: 6%
Population Mitotic Cells (%) [3]: 80%
Population Normal (%) [3]: 89%
Population Pyknosed Nuclei (%) [3]: 22%
Population Tubulin-Different-Phenotype (%) [3]: 4%
Total Cell Count [3]: 552
Population Apoptotic (%) [4]: 4%
Population Fragmented Nuclei (%) [4]: 6%
Population Healthy Nuclei (%) [4]: 88%
Population Hoechst High Intensity Objects (%) [4]: 3%
Population Membrane Permeable-Phenotype (%) [4]: 2%
Population Mitochondria Different-Phenotype (%) [4]: 8%
Population Mitotic Cells (%) [4]: 95%
Population Normal (%) [4]: 96%
Population Pyknosed Nuclei (%) [4]: 5%
Population Tubulin-Different-Phenotype (%) [4]: 6%
Total Cell Count [4]: 1236
Population Apoptotic (%) [5]: 19%
Population Fragmented Nuclei (%) [5]: 14%
Population Healthy Nuclei (%) [5]: 71%
Population Hoechst High Intensity Objects (%) [5]: 11%
Population Membrane Permeable-Phenotype (%) [5]: 3%
Population Mitochondria Different-Phenotype (%) [5]: 7%
Population Mitotic Cells (%) [5]: 80%
Population Normal (%) [5]: 88%
Population Pyknosed Nuclei (%) [5]: 13%
Population Tubulin-Different-Phenotype (%) [5]: 12%
Total Cell Count [5]: 573
Population Apoptotic (%) [6]: 17%
Population Healthy Nuclei (%) [6]: 82%
Population Hoechst High Intensity Objects (%) [6]: 5%
Population Mitochondria Different-Phenotype (%) [6]: 4%
Population Mitotic Cells (%) [6]: 82%
Population Normal (%) [6]: 94%
Population Pyknosed Nuclei (%) [6]: 2%
Population Tubulin-Different-Phenotype (%) [6]: 19%
Total Cell Count [6]: 1668
Population Apoptotic (%) [7]: 16%
Population Fragmented Nuclei (%) [7]: 9%
Population Healthy Nuclei (%) [7]: 82%
Population Hoechst High Intensity Objects (%) [7]: 8%
Population Membrane Permeable-Phenotype (%) [7]: 7%
Population Mitochondria Different-Phenotype (%) [7]: 2%
Population Mitotic Cells (%) [7]: 83%
Population Normal (%) [7]: 91%
Population Pyknosed Nuclei (%) [7]: 8%
Population Tubulin-Different-Phenotype (%) [7]: 8%
Total Cell Count [7]: 657
Population Apoptotic (%) [8]: 4%
Population Fragmented Nuclei (%) [8]: 20%
Population Healthy Nuclei (%) [8]: 77%
Population Hoechst High Intensity Objects (%) [8]: 3%
Population Membrane Permeable-Phenotype (%) [8]: 4%
Population Mitotic Cells (%) [8]: 95%
Population Normal (%) [8]: 96%
Population Pyknosed Nuclei (%) [8]: 2%
Population Tubulin-Different-Phenotype (%) [8]: 5%
Total Cell Count [8]: 2058

CN1C2CCC1CC(OC(c1ccc(F)cc1)c1ccc(F)cc1)C2.Cl (stereo not given)
Population Apoptotic (%) [1]: 50%
Population Fragmented Nuclei (%) [1]: 12%
Population Healthy Nuclei (%) [1]: 27%
Population Hoechst High Intensity Objects (%) [1]: 12%
Population Membrane Permeable-Phenotype (%) [1]: 2%
Population Mitochondria Different-Phenotype (%) [1]: 84%
Population Mitotic Cells (%) [1]: 50%
Population Normal (%) [1]: 87%
Population Pyknosed Nuclei (%) [1]: 60%
Population Tubulin-Different-Phenotype (%) [1]: 58%
Total Cell Count [1]: 303
Population Apoptotic (%) [2]: 18%
Population Fragmented Nuclei (%) [2]: 2%
Population Healthy Nuclei (%) [2]: 43%
Population Hoechst High Intensity Objects (%) [2]: 3%
Population Membrane Permeable-Phenotype (%) [2]: 18%
Population Mitochondria Different-Phenotype (%) [2]: 35%
Population Mitotic Cells (%) [2]: 81%
Population Normal (%) [2]: 96%
Population Pyknosed Nuclei (%) [2]: 54%
Population Tubulin-Different-Phenotype (%) [2]: 56%
Total Cell Count [2]: 252
Population Apoptotic (%) [3]: 80%
Population Fragmented Nuclei (%) [3]: 9%
Population Healthy Nuclei (%) [3]: 25%
Population Hoechst High Intensity Objects (%) [3]: 13%
Population Membrane Permeable-Phenotype (%) [3]: 1%
Population Mitochondria Different-Phenotype (%) [3]: 100%
Population Mitotic Cells (%) [3]: 19%
Population Normal (%) [3]: 86%
Population Pyknosed Nuclei (%) [3]: 65%
Population Tubulin-Different-Phenotype (%) [3]: 98%
Total Cell Count [3]: 280
Population Apoptotic (%) [4]: 63%
Population Fragmented Nuclei (%) [4]: 3%
Population Healthy Nuclei (%) [4]: 21%
Population Hoechst High Intensity Objects (%) [4]: 6%
Population Membrane Permeable-Phenotype (%) [4]: 2%
Population Mitochondria Different-Phenotype (%) [4]: 92%
Population Mitotic Cells (%) [4]: 36%
Population Normal (%) [4]: 93%
Population Pyknosed Nuclei (%) [4]: 74%
Population Tubulin-Different-Phenotype (%) [4]: 95%
Total Cell Count [4]: 201
Population Apoptotic (%) [5]: 48%
Population Fragmented Nuclei (%) [5]: 15%
Population Healthy Nuclei (%) [5]: 19%
Population Hoechst High Intensity Objects (%) [5]: 14%
Population Membrane Permeable-Phenotype (%) [5]: 10%
Population Mitochondria Different-Phenotype (%) [5]: 76%
Population Mitotic Cells (%) [5]: 51%
Population Normal (%) [5]: 85%
Population Pyknosed Nuclei (%) [5]: 64%
Total Cell Count [5]: 295
Population Apoptotic (%) [6]: 22%
Population Fragmented Nuclei (%) [6]: 4%
Population Healthy Nuclei (%) [6]: 49%
Population Hoechst High Intensity Objects (%) [6]: 1%
Population Membrane Permeable-Phenotype (%) [6]: 12%
Population Mitochondria Different-Phenotype (%) [6]: 35%
Population Mitotic Cells (%) [6]: 77%
Population Normal (%) [6]: 98%
Population Pyknosed Nuclei (%) [6]: 46%
Population Tubulin-Different-Phenotype (%) [6]: 64%
Total Cell Count [6]: 305
Population Apoptotic (%) [7]: 79%
Population Fragmented Nuclei (%) [7]: 16%
Population Healthy Nuclei (%) [7]: 13%
Population Hoechst High Intensity Objects (%) [7]: 20%
Population Membrane Permeable-Phenotype (%) [7]: 3%
Population Mitochondria Different-Phenotype (%) [7]: 100%
Population Mitotic Cells (%) [7]: 20%
Population Normal (%) [7]: 79%
Population Pyknosed Nuclei (%) [7]: 70%
Population Tubulin-Different-Phenotype (%) [7]: 96%
Total Cell Count [7]: 292
Population Apoptotic (%) [8]: 88%
Population Fragmented Nuclei (%) [8]: 3%
Population Healthy Nuclei (%) [8]: 28%
Population Hoechst High Intensity Objects (%) [8]: 7%
Population Membrane Permeable-Phenotype (%) [8]: 1%
Population Mitochondria Different-Phenotype (%) [8]: 96%
Population Mitotic Cells (%) [8]: 11%
Population Normal (%) [8]: 92%
Population Pyknosed Nuclei (%) [8]: 67%
Population Tubulin-Different-Phenotype (%) [8]: 86%
Total Cell Count [8]: 190
Population Apoptotic (%) [9]: 47%
Population Fragmented Nuclei (%) [9]: 20%
Population Healthy Nuclei (%) [9]: 21%
Population Hoechst High Intensity Objects (%) [9]: 19%
Population Membrane Permeable-Phenotype (%) [9]: 7%
Population Mitochondria Different-Phenotype (%) [9]: 53%
Population Mitotic Cells (%) [9]: 52%
Population Normal (%) [9]: 80%
Population Pyknosed Nuclei (%) [9]: 58%
Population Tubulin-Different-Phenotype (%) [9]: 67%
Total Cell Count [9]: 329
Population Apoptotic (%) [10]: 11%
Population Fragmented Nuclei (%) [10]: 4%
Population Healthy Nuclei (%) [10]: 77%
Population Hoechst High Intensity Objects (%) [10]: 2%
Population Membrane Permeable-Phenotype (%) [10]: 15%
Population Mitochondria Different-Phenotype (%) [10]: 15%
Population Mitotic Cells (%) [10]: 89%
Population Normal (%) [10]: 97%
Population Pyknosed Nuclei (%) [10]: 18%
Population Tubulin-Different-Phenotype (%) [10]: 52%
Total Cell Count [10]: 565
Population Apoptotic (%) [11]: 78%
Population Fragmented Nuclei (%) [11]: 21%
Population Healthy Nuclei (%) [11]: 8%
Population Hoechst High Intensity Objects (%) [11]: 21%
Population Membrane Permeable-Phenotype (%) [11]: 0%
Population Mitochondria Different-Phenotype (%) [11]: 100%
Population Mitotic Cells (%) [11]: 21%
Population Normal (%) [11]: 78%
Population Pyknosed Nuclei (%) [11]: 69%
Population Tubulin-Different-Phenotype (%) [11]: 95%
Total Cell Count [11]: 285
Population Apoptotic (%) [12]: 75%
Population Fragmented Nuclei (%) [12]: 9%
Population Healthy Nuclei (%) [12]: 55%
Population Hoechst High Intensity Objects (%) [12]: 10%
Population Membrane Permeable-Phenotype (%) [12]: 1%
Population Mitochondria Different-Phenotype (%) [12]: 96%
Population Mitotic Cells (%) [12]: 24%
Population Normal (%) [12]: 89%
Population Pyknosed Nuclei (%) [12]: 34%
Population Tubulin-Different-Phenotype (%) [12]: 85%
Total Cell Count [12]: 207
